Experimental data taken from ChEMBL document CHEMBL5104156, “Development of subtype-selective covalent ligands for the adenosine A2B receptor by tuning the reactive group” (RSC Med Chem, 2022).
The source made the active and inactive calls. No cut-off for these calls is given here.

Experiments:
Assay type in all cases: cell membranes
Adenosine receptor A2b [1] = target: T1, Adenosine receptor A2b (Homo sapiens, UniProt P29275); assay: Displacement of [3H]PSB-603 from human adenosine A2B receptor expressed in CHO cell membrane and measured after 0.5 hrs by radioligand displacement assay
T1 sequence (P29275 whole entry): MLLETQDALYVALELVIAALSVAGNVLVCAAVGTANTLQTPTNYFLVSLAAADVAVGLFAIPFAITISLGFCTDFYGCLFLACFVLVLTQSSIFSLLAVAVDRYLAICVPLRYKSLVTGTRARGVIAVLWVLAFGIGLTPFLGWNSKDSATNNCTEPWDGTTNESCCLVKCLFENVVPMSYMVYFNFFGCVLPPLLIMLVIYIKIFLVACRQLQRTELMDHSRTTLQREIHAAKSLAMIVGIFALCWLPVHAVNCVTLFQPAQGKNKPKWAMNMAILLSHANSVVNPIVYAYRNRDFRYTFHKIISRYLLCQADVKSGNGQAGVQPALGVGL

Adenosine receptor A2b [2] = target: T1, Adenosine receptor A2b; assay: Displacement of [3H]PSB-603 from human adenosine A2B receptor expressed in CHO cell membrane preincubated for 4 hrs followed by [3H]PSB-603 addition and measured after 0.5 hrs by radioligand displacement assay
[3] = target: T2, Adenosine receptor A2b (Homo sapiens) (UniProt P29275); assay: Ratio of Ki for displacement of [3H]PSB-603 from human adenosine A2B receptor expressed in CHO cell membrane to Ki for displacement of [3H]PSB-603 from human adenosine A2B receptor expressed in CHO cell membrane preincubated for 4hrs
T2 sequence (whole entry): T1 sequence (P29275 whole entry)
How it was run: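 CHO-spap-hA2BAR membranes (30 µg protein) in 50 mM Tris-HCl pH 7.4 with 0.1% CHAPS. Nonspecific binding was set with 10 µM ZM241385. Filtration was followed by scintillation counting.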

[4] = target: Adenosine receptor A2a (Homo sapiens) (UniProt P29274); assay: Displacement of [3H]ZM241385 from human adenosine A2A receptor expressed in HEK293 cell membrane at 1 uM and measured after 0.5 hrs by radioligand displacement assay
[5] = target: T3, Adenosine receptor A1 (Homo sapiens) (UniProt P30542); assay: Displacement of [3H]DPCPX from human adenosine A1 receptor expressed in CHO cell membrane at 1 uM and measured after 0.5 hrs by radioligand displacement assay
T3 sequence (whole entry): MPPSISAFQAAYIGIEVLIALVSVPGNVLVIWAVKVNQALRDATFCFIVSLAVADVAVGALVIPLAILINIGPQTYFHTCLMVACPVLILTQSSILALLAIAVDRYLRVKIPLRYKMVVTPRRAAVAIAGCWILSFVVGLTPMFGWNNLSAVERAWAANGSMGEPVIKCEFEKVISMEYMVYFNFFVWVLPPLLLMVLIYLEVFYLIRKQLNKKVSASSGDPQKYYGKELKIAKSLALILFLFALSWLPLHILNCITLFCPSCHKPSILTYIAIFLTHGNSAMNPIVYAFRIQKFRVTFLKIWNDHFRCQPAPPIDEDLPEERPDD

[6] = target: T3, Adenosine receptor A1 (Homo sapiens); assay: Displacement of [3H]DPCPX from human adenosine A1 receptor expressed in CHO cell membrane at 1 uM preincubated for 4 hrs followed by [3H]DPCPX addition and measured after 0.5 hrs by radioligand displacement assay; conditions: time 4.5 hrs
[7] = target: Adenosine receptor A2a (Homo sapiens) (UniProt P29274); assay: Displacement of [3H]ZM241385 from human adenosine A2A receptor expressed in HEK293 cell membrane at 1 uM preincubated for 4 hrs followed by [3H]ZM241385 addition and measured after 0.5 hrs by radioligand displacement assay; conditions: time 4.5 hrs
[8] = target: T4, Adenosine receptor A3 (Homo sapiens) (UniProt P0DMS8); assay: Displacement of [3H]PSB-11 from human adenosine A3 receptor expressed in CHO cell membrane at 1 uM and measured after 0.5 hrs by radioligand displacement assay
T4 sequence (whole entry): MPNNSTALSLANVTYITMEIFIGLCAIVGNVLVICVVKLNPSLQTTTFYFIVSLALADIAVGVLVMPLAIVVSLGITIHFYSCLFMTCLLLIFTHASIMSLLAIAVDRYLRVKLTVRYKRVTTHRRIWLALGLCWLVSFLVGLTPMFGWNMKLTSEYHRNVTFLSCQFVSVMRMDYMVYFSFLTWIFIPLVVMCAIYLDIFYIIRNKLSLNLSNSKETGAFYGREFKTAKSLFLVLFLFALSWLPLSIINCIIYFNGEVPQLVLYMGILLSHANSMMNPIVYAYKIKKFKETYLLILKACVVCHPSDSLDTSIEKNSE

[9] = target: T4, Adenosine receptor A3 (Homo sapiens); assay: Displacement of [3H]PSB-11 from human adenosine A3 receptor expressed in CHO cell membrane at 1 uM preincubated for 4 hrs followed by [3H]PSB-11 addition and measured after 0.5 hrs by radioligand displacement assay; conditions: time 4.5 hrs
[10] = target: T2, Adenosine receptor A2b (Homo sapiens); assay: Displacement of [3H]PSB-603 from human adenosine A2B receptor expressed in CHO cell membrane assessed as covalent adduct formation at 1 uM preincubated followed by 4 times washing treatment and then with [3H]PSB-603 exposure by radioligand displacement assay
How it was run: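 CHO-spap-hA2BAR membranes (80 µg protein) were shaken 2 h at 25 °C with ligand, added as a 1 µM solution, in 0.1% CHAPS/50 mM Tris-HCl pH 7.4. The washed set was pelleted, resuspended and shaken 10 min at 25 °C, repeated three times; an unwashed set was kept for comparison. Both sets then had [3H]PSB-603 (1.5 nM solution) added for 2 h at 25 °C, with nonspecific binding set by 10 µM ZM241385. Filtration, then scintillation counting.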

Sequence of Adenosine receptor A2a (Homo sapiens) (P29274 whole entry): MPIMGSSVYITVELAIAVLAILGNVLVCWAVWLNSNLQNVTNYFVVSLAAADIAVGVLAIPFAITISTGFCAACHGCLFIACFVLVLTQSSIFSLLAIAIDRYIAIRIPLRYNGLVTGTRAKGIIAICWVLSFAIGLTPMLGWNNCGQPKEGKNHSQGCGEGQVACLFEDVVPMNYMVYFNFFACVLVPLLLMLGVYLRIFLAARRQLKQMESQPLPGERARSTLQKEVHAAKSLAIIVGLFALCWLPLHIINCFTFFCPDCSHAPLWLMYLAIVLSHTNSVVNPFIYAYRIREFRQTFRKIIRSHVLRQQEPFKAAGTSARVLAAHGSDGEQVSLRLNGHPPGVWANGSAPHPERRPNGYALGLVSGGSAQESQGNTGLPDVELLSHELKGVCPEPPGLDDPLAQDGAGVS

SMILES | Ki (Adenosine receptor A2b [1]) [nM] | Ki (Adenosine receptor A2b [2]) [nM] | Ratio Ki [3] | Activity [4] [%] | Activity [5] [%] | Activity [6] [%] | Activity [7] [%] | Activity [8] [%] | Activity [9] [%] | Activity [10]
CCCn1c(=O)c2[nH]c(-c3cccc(OS(=O)(=O)F)c3)nc2n(CCC)c1=O | 562 | 525 | 1.2 | 13 | 76 | 77 | 12 | 64 | 58 | –
CCCn1c(=O)[nH]c2nc(-c3ccc(OS(=O)(=O)F)cc3)[nH]c2c1=O | 11.7 | 5.5 | 2.2 | 35 | 17 | 12 | 24 | 8 | 8 | Active
CCCn1c(=O)[nH]c2nc(-c3cccc(N=C=S)c3)[nH]c2c1=O | 110 | 2.82 | 74.3 | 0 | 7 | 16 | 6 | 58 | 95 | –
CCCn1c(=O)c2[nH]c(-c3cccc(N=C=S)c3)nc2n(CCC)c1=O | 617 | 49 | 19.3 | 47 | 73 | 96 | 34 | 89 | 100 | –
CCCn1c(=O)c2[nH]c(-c3ccc(S(=O)(=O)F)cc3)nc2n(CCC)c1=O | 60.3 | 2.4 | 27.3 | 54 | 61 | 69 | 55 | 12 | 5 | –
CCCn1c(=O)c2[nH]c(-c3ccc(OS(=O)(=O)F)cc3)nc2n(CCC)c1=O | 49 | 51.3 | 1 | 63 | 79 | 85 | 69 | 47 | 49 | –
CCCn1c(=O)c2[nH]c(-c3ccc(N=C=S)cc3)nc2n(CCC)c1=O | 24 | 3.24 | 7.7 | 40 | 77 | 92 | 39 | 48 | 96 | –
CCCn1c(=O)[nH]c2nc(-c3cccc(S(=O)(=O)F)c3)[nH]c2c1=O | 132 | 13.2 | 10.2 | 20 | 6 | 36 | 6 | 14 | 10 | –
CCCn1c(=O)[nH]c2nc(-c3cccc(OS(=O)(=O)F)c3)[nH]c2c1=O | 141 | 70.8 | 1.6 | 2 | 6 | 1 | 0 | 14 | 5 | –
CCCn1c(=O)[nH]c2nc(-c3ccc(S(=O)(=O)F)cc3)[nH]c2c1=O | 7.94 | 0.676 | 12.1 | 52 | 29 | 41 | 43 | 7 | 9 | Active
CCCn1c(=O)[nH]c2nc(-c3ccc(N=C=S)cc3)[nH]c2c1=O | 2.14 | 0.661 | 3.4 | 25 | 51 | 97 | 27 | 15 | 66 | –
CCCn1c(=O)c2[nH]c(-c3cccc(S(=O)(=O)F)c3)nc2n(CCC)c1=O | 955 | 158 | 7.1 | 19 | 52 | 61 | 23 | 30 | 43 | –
